# According to ChEMBL document CHEMBL1149565, “Identification of a novel series of benzimidazoles as potent and selective antagonists of the human melanocortin-4 receptor” (Bioorg Med Chem Lett, 2007):
# Activity calls are given as the source filed them. The calls are words filed in the database; no cut-off is given here.
# Assays:
# Melanocortin receptor 4 [1] = biological target: T1, Melanocortin receptor 4 (Homo sapiens, UniProt P32245); assay: Displacement of [125I]NDP-alphaMSH from human melanocortin 4 receptor expressed in CHOK1 cells; type: cell-based, CHO-K1
# T1 sequence (P32245 whole entry): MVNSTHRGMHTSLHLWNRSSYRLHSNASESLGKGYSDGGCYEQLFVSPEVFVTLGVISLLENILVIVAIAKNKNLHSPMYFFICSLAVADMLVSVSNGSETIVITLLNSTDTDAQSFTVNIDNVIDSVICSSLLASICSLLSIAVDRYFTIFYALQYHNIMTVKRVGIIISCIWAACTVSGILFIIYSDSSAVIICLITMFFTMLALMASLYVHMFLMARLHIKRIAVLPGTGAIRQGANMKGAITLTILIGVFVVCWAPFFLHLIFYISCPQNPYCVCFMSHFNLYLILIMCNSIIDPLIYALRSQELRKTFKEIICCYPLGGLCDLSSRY
# Outline: (§1)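 Membranes from CHO-K1 cells stably expressing human MC1, MC3, MC4 or MC5 receptor, 1–10 µg protein/well, in 50 mM Tris-HCl pH 7.4 with 0.2% BSA, 5 mM MgCl2, 1 mM CaCl2, 0.1 mg/mL bacitracin. Incubated with increasing test compound and 0.1–0.3 nM [125I]NDP-α-MSH, 90–120 min at 37 °C depending on subtype. Filtration on PEI-presoaked GF/C filters, cold buffer washes, radioactivity counted; nonlinear regression; three independent measurements.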
# [2] = biological target: Melanocyte-stimulating hormone receptor (Homo sapiens, UniProt Q01726); assay: Displacement of [125I]NDP-alphaMSH from human melanocortin 1 receptor expressed in CHOK1 cells; type: cell-based, CHO-K1; outline: as §1
# Sequence of Melanocyte-stimulating hormone receptor (Q01726 whole entry): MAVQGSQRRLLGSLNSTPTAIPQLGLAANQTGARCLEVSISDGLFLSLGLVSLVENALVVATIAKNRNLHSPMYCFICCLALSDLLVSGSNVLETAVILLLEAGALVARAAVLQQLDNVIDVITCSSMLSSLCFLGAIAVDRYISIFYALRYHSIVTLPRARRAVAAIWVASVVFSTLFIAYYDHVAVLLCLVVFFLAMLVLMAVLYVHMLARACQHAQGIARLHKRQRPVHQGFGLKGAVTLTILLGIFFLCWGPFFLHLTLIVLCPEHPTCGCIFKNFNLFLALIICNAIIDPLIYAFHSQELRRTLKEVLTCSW
# Melanocortin receptor 3 = Melanocortin receptor 3 (Homo sapiens, UniProt P41968); assay: Displacement of [125I]NDP-alphaMSH from human melanocortin 3 receptor expressed in CHOK1 cells; type: cell-based, CHO-K1; outline: as §1
# Sequence of Melanocortin receptor 3 (P41968 whole entry): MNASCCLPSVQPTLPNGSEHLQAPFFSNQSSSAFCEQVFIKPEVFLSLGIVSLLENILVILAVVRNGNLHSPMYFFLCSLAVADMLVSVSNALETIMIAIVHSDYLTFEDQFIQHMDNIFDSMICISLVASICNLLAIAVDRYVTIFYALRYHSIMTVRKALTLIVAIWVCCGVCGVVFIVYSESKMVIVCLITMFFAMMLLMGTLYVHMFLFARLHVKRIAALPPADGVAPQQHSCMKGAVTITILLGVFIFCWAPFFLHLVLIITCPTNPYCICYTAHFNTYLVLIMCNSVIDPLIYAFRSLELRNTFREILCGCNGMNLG
# Melanocortin receptor 5 = Melanocortin receptor 5 (Homo sapiens, UniProt P33032); assay: Displacement of [125I]NDP-alphaMSH from human melanocortin 5 receptor expressed in CHOK1 cells; type: cell-based, CHO-K1; outline: as §1
# Sequence of Melanocortin receptor 5 (P33032 whole entry): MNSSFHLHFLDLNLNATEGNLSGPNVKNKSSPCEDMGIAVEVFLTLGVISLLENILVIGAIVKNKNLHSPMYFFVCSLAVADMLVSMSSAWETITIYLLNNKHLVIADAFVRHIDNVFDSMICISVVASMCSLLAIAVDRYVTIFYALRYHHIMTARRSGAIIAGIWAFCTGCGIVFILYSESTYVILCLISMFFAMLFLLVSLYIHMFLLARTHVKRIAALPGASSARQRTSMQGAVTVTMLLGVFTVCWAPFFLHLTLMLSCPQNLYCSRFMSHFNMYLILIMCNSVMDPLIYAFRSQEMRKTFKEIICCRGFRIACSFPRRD
# Melanocortin receptor 4 [3] = biological target: T1, Melanocortin receptor 4; assay: Antagonist activity at human melanocortin 4 receptor expressed in CHOK1 cells assessed as inhibition of NDP-alpha-MSH-stimulated cAMP production; type: functional, cell-based; details: CHO-K1
# Outline: (§2)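 CHO-K1 cells stably expressing human MC4 receptor, suspended in RPMI 1640 with 0.5 mM IBMX and 0.2% protein cocktail, 7000 cells/well on anti-cAMP antibody-coated electrode plates. NDP-α-MSH concentration–response run with increasing test compound concentrations (agonist check at 10 µM alone), 40 min at 37 °C. Cells lysed, 2.5 nM ruthenium-labelled cAMP added, 90 min, then electrochemiluminescence read-out. Nonlinear regression; KB by Schild regression, logarithmic mean of three independent measurements.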
# [4] = biological target: Melanocortin receptor (M3 and M4) (Homo sapiens) (UniProt P32245+P41968); assay: Selectivity for human MC4R over human MC3R; type: protein assay
# Melanocortin receptor 4 [5] = biological target: T1, Melanocortin receptor 4; assay: Agonist activity at human melanocortin 4 receptor expressed in CHOK1 cells assessed as stimulation of cAMP production at 10 uM; type: functional, cell-based; details: CHO-K1; outline: as §2
# [6] = Half life in Sprague-Dawley rat at 4.5 umol/kg, iv; type: ADME, organism-based; details: in vivo
# Outline: (§3)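 Fed male Sprague–Dawley rats, three per time point, given 4.5 µmol/kg intravenously via penile vein in 1 ml/kg 10% DMA/90% propanediol. Under deep isoflurane anaesthesia, blood taken from vena cava at 1, 15, 30, 60, 90 and 120 min, centrifuged 2000g, 15 min, 4 °C. Plasma and brain levels measured; brain/blood ratio from AUC.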
# [7] = Ratio of drug level in brain to blood in Sprague-Dawley rat at 4.5 umol/kg, iv; type: ADME, tissue-based; details: read-out: Ratio AUC; outline: as §3
Compound,Ki (Melanocortin receptor 4 [1]; read-out: Ki),also measured
CC(=O)c1ccc(Nc2nc3ccc(C(=O)N(CCC(C)C)CCC(C)C)cc3n2CCCN)cc1,60 nM,
CC(C)CCN(CCC(C)C)C(=O)c1ccc2nc(NCc3ccccc3)n(CCCN3CCCCC3)c2c1,18 nM,
CC(=O)c1ccc(Nc2nc3ccc(C(=O)N(CCC(C)C)CCC(C)C)cc3n2CCCN2CCOCC2)cc1,33 nM,
COC(=O)c1ccc(-c2nc3ccc(C(=O)N(CCC(C)C)CCC(C)C)cc3n2CCCN2CCCCC2)cc1,45 nM,
CC(C)CCN(CCC(C)C)C(=O)c1ccc2nc(Nc3ccc(F)cc3)n(CCCN3CCCCC3)c2c1,8.3 nM,
CC(=O)c1ccc(-c2nc3ccc(C(=O)N(CCC(C)C)CCC(C)C)cc3n2CCCN2CCCCC2)cc1,20 nM,
CCC(=O)c1ccc(Nc2nc3ccc(C(=O)N(CCC(C)C)CCC(C)C)cc3n2CCCN2CCCCC2)cc1,2.7 nM,
CC(=O)c1ccc(CNc2nc3ccc(C(=O)N(CCC(C)C)CCC(C)C)cc3n2CCCN2CCCCC2)cc1,5.8 nM,
CC(=O)c1ccc(Nc2nc3ccc(C(=O)N(CCC(C)C)CCC(C)C)cc3n2CCCO)cc1,2300 nM,
CC(=O)c1ccc(Nc2nc3ccc(C(=O)N(CCC(C)C)CCC(C)C)cc3n2CCCN(C)C)cc1,12 nM,
CC(=O)c1ccc(Nc2nc3ccc(C(=O)N(CCC(C)C)CCC(C)C)cc3n2CCCCN)cc1,130 nM,
CC(C)CCN(CCC(C)C)C(=O)c1ccc2nc(-c3cn(C)c4ccccc34)n(CCCN3CCCCC3)c2c1,3.2 nM,
CC(=O)c1ccc(Nc2nc3ccc(C(=O)N(CCC(C)C)CCC(C)C)cc3n2C2CCN(C)CC2)cc1,50 nM,
CC(=O)c1ccc(Nc2nc3ccc(C(=O)N(CCC(C)C)CCC(C)C)cc3n2CCN)cc1,220 nM,
CC(=O)NCCNc1nc2ccc(C(=O)N(CCC(C)C)CCC(C)C)cc2n1CCCN1CCCCC1,31 nM,
COc1cc(Nc2nc3ccc(C(=O)N(CC(C)C)CC(C)C)cc3n2CCCN)cc(OC)c1OC,11000 nM,Ki (Melanocortin receptor 4 [1]; read-out: Log Ki (converted)): 11700 nM
CC(C)CCN(CCC(C)C)C(=O)c1ccc2nc(Nc3ccc(N4CCCCC4)cc3)n(CCCN3CCCCC3)c2c1,9.7 nM,
CC(=O)c1ccc(Nc2nc3ccc(C(=O)N(CCC(C)C)CCC(C)C)cc3n2CC(C)(C)CN(C)C)cc1,730 nM,
CC(C)CCN(CCC(C)C)C(=O)c1ccc2nc(Nc3cccnc3)n(CCCN3CCCCC3)c2c1,4.2 nM,
CC(C)CCN(CCC(C)C)C(=O)c1ccc2nc(Nc3ccc(-c4ccccc4)cc3)n(CCCN3CCCCC3)c2c1,5.2 nM,
CC(C)CCN(CCC(C)C)C(=O)c1ccc2nc(Nc3cccc4[nH]ccc34)n(CCCN3CCCCC3)c2c1,14 nM,
CNC(=O)c1ccc(Nc2nc3ccc(C(=O)N(CCC(C)C)CCC(C)C)cc3n2CCCN2CCCCC2)cc1,3.3 nM,Ki [2]: 9300 nM; Ki (Melanocortin receptor 3): 130 nM; Ki (Melanocortin receptor 5): 880 nM; Kb (Melanocortin receptor 4 [3]): 3.2 nM; Fold change [4]: 40; Activity (Melanocortin receptor 4 [5]): inactive
COC(=O)c1ccc(Nc2nc3ccc(C(=O)N(CCC(C)C)CCC(C)C)cc3n2CCCN2CCCCC2)cc1,0.9 nM,
CC(=O)c1ccc(Nc2nc3ccc(C(=O)N(CCC(C)C)CCC(C)C)cc3n2CCCNC(=O)OC(C)(C)C)cc1,> 10000 nM,Ki (Melanocortin receptor 4 [1]; read-out: Log Ki (converted)): 85100 nM
CC(C)CCN(CCC(C)C)C(=O)c1ccc2nc(Nc3ccsc3)n(CCCN3CCCCC3)c2c1,33 nM,
CCCCCN(CCCCC)C(=O)c1ccc2nc(Nc3cc(OC)c(OC)c(OC)c3)n(CCCN)c2c1,640 nM,
CC(=O)c1ccc(Nc2nc3ccc(C(=O)N(CCC(C)C)CCC(C)C)cc3n2CCCN2CCCCC2)cc1,2 nM,Ki [2]: 5200 nM; Ki (Melanocortin receptor 3): 400 nM; Ki (Melanocortin receptor 5): 2200 nM; Kb (Melanocortin receptor 4 [3]): 77 nM; half-life [6]: 5 h; Kp [7]: 2.9; Activity (Melanocortin receptor 4 [5]): inactive

Compound,Ki (Melanocortin receptor 4 [1]; read-out: Ki),also measured
COCCNc1nc2ccc(C(=O)N(CCC(C)C)CCC(C)C)cc2n1CCCN1CCCCC1,78 nM,
CC(C)CCN(CCC(C)C)C(=O)c1ccc2nc(-c3c[nH]c4ccccc34)n(CCCN3CCCCC3)c2c1,7 nM,
COc1ccc(C(=O)c2nc3ccc(C(=O)N(CCC(C)C)CCC(C)C)cc3n2CCCN2CCCCC2)cc1,0.96 nM,Ki [2]: 7500 nM; Ki (Melanocortin receptor 3): 540 nM; Ki (Melanocortin receptor 5): 1600 nM; Kb (Melanocortin receptor 4 [3]): 44 nM; Fold change [4]: 40; Activity (Melanocortin receptor 4 [5]): inactive
COc1ccc(-c2nc3ccc(C(=O)N(CCC(C)C)CCC(C)C)cc3n2CCCN2CCCCC2)cc1,37 nM,
CC(C)CCN(CCC(C)C)C(=O)c1ccc2nc(Nc3ccccc3)n(CCCN3CCCCC3)c2c1,7.3 nM,
COc1cc(Nc2nc3ccc(C(=O)N(CCC(C)C)CCC(C)C)cc3n2CCCN)cc(OC)c1OC,420 nM,
COc1ccc(Cc2nc3ccc(C(=O)N(CCC(C)C)CCC(C)C)cc3n2CCCN2CCCCC2)cc1,28 nM,
CC(=O)c1ccc(Cc2nc3ccc(C(=O)N(CCC(C)C)CCC(C)C)cc3n2CCCN2CCCCC2)cc1,3.9 nM,Ki [2]: > 10000 nM; Ki (Melanocortin receptor 3): 4500 nM; Ki (Melanocortin receptor 5): 5900 nM; Kb (Melanocortin receptor 4 [3]): 14 nM; Activity (Melanocortin receptor 4 [5]): inactive
CC(=O)Nc1ccc(Nc2nc3ccc(C(=O)N(CCC(C)C)CCC(C)C)cc3n2CCCN2CCCCC2)cc1,3.7 nM,
CC(C)CCN(CCC(C)C)C(=O)c1ccc2nc(Nc3ccc(Br)cc3)n(CCCN3CCCCC3)c2c1,7.5 nM,
CC(=O)c1cccc(Nc2nc3ccc(C(=O)N(CCC(C)C)CCC(C)C)cc3n2CCCN2CCCCC2)c1,4.5 nM,
CC(C)CCN(CCC(C)C)C(=O)c1ccc2nc(Nc3ccc([N+](=O)[O-])cc3)n(CCCN3CCCCC3)c2c1,2.2 nM,
CC(=O)c1ccccc1Nc1nc2ccc(C(=O)N(CCC(C)C)CCC(C)C)cc2n1CCCN1CCCCC1,110 nM,
CC(=O)c1ccc(Nc2nc3ccc(C(=O)N(CCC(C)C)CCC(C)C)cc3n2CCCN2CCN(C)CC2)cc1,45 nM,
COc1ccc(Nc2nc3ccc(C(=O)N(CCC(C)C)CCC(C)C)cc3n2CCCN2CCCCC2)cc1,5 nM,
CC(=O)c1ccc(Nc2nc3ccc(C(=O)N(CCC(C)C)CCC(C)C)cc3n2CCCN2CCCC2)cc1,4.9 nM,
CC(C)CCN(CCC(C)C)C(=O)c1ccc2nc(-c3cc4ccccc4s3)n(CCCN3CCCCC3)c2c1,2.9 nM,
CCN(CC)CCCn1c(Nc2ccc(C(C)=O)cc2)nc2ccc(C(=O)N(CCC(C)C)CCC(C)C)cc21,7.9 nM,
CC(C)CCN(CCC(C)C)C(=O)c1ccc2nc(Nc3ccc(Cl)cc3)n(CCCN3CCCCC3)c2c1,8.8 nM,
CC(C)CCN(CCC(C)C)C(=O)c1ccc2nc(Nc3ccc(Oc4ccccc4)cc3)n(CCCN3CCCCC3)c2c1,2.1 nM,
CC(=O)c1ccc(Nc2nc3ccc(C(=O)N(CC(C)C)CC(C)C)cc3n2CCCN)cc1,770 nM,
CNCCCn1c(Nc2ccc(C(C)=O)cc2)nc2ccc(C(=O)N(CCC(C)C)CCC(C)C)cc21,51 nM,
CC(C)CCN(CCC(C)C)C(=O)c1ccc2nc(Nc3ccc(C(=O)c4ccccc4)cc3)n(CCCN3CCCCC3)c2c1,1.7 nM,
CC(C)CCN(CCC(C)C)C(=O)c1ccc2nc(Nc3ccc(C(N)=O)cc3)n(CCCN3CCCCC3)c2c1,6.5 nM,
CCCCN(CCCC)C(=O)c1ccc2nc(Nc3cc(OC)c(OC)c(OC)c3)n(CCCN)c2c1,1000 nM,
CCCN(CCC)C(=O)c1ccc2nc(Nc3cc(OC)c(OC)c(OC)c3)n(CCCN)c2c1,17000 nM,Ki (Melanocortin receptor 4 [1]; read-out: Log Ki (converted)): 17800 nM
